Measured values taken from ChEMBL document CHEMBL1255289, “In vitro antifungal activities of isavuconazole (BAL4815), voriconazole, and fluconazole against 1,007 isolates of zygomycete, Candida, Aspergillus, Fusarium, and Scedosporium species” (2008).
In brackets after ≈: the same amount, converted by molar mass.

Legend:
Assay type in all cases: functional
Candida albicans = test: Antifungal activity against Candida albicans isolates after 48 hrs by CLSI M27-A2 procedure based assay; settings: Candida albicans, 48 h
How it was run: (§1)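 Candida isolates tested by CLSI M27-A2 broth microdilution at final 0.015–16 µg/ml, or 0.125–128 µg/ml for the comparator azole. Incubation was at 35°C with a visual read at 48 h. MIC-2 was the lowest concentration giving a prominent turbidity drop, about 50% growth inhibition.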

Syncephalastrum [1] = test: Antifungal activity against Syncephalastrum isolates assessed as lowest compound concentration that produced complete inhibition of microbial growth after 24 hrs by CLSI M38-A procedure based assay
How it was run: (§2)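 Zygomycete isolates subcultured on potato dextrose or Sabouraud agar, then tested by CLSI M38-A broth microdilution. Drugs were serially diluted in plates at final 0.015–16 µg/ml and incubated at 35°C. Plates were read by eye at 24 h. MIC-0 was the lowest concentration giving complete growth inhibition.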

Fusarium [2] = test: Antifungal activity against Fusarium sp. isolates assessed as lowest compound concentration that produced slight growth or approximately 25% of that of growth control after 24 hrs by CLSI M38-A procedure based assay
Aspergillus flavus = test: Antifungal activity against Aspergillus flavus isolates after 48 hrs by CLSI M38-A procedure based assay; settings: Aspergillus flavus, 48 h
How it was run: (§3)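 Aspergillus isolates tested by CLSI M38-A broth microdilution at final 0.015–16 µg/ml and 35°C. Plates were read macroscopically at 48 h. The MIC was the lowest concentration producing complete inhibition of growth (MIC-0).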

Mucor [3] = test: Antifungal activity against Mucor isolates assessed as lowest compound concentration that produced slight growth or approximately 25% of that of growth control after 24 hrs by CLSI M38-A procedure based assay
How it was run: (§4)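 Clinical isolates were kept at –70°C as spore suspensions in sterile water and subcultured on potato dextrose or Sabouraud agar before testing. Broth microdilution used DMSO stocks in trays stored at –70°C, with final drug 0.015–16 µg/ml.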

Pichia kudriavzevii = test: Antifungal activity against Candida krusei isolates after 48 hrs by CLSI M27-A2 procedure based assay; how it was run: as §1
Aspergillus sp. = test: Antifungal activity against Aspergillus sp. isolates after 48 hrs by CLSI M38-A procedure based assay; how it was run: as §3
Mucor [4] = test: Antifungal activity against Mucor isolates assessed as lowest compound concentration that produced complete inhibition of microbial growth after 24 hrs by CLSI M38-A procedure based assay; settings: Mucor, 24 h; how it was run: as §2
Lomentospora prolificans [5] = test: Antifungal activity against Scedosporium prolificans isolates assessed as lowest compound concentration that produced slight growth or approximately 25% of that of growth control after 24 hrs by CLSI M38-A procedure based assay
Lomentospora prolificans [6] = test: Antifungal activity against Scedosporium prolificans isolates assessed as lowest compound concentration that produced complete inhibition of microbial growth after 24 hrs by CLSI M38-A procedure based assay; settings: Lomentospora prolificans, 24 h
Nakaseomyces glabratus = test: Antifungal activity against Candida glabrata isolates after 48 hrs by CLSI M27-A2 procedure based assay; settings: Nakaseomyces glabratus, 48 h; how it was run: as §1
Candida parapsilosis = test: Antifungal activity against Candida parapsilosis isolates after 48 hrs by CLSI M27-A2 procedure based assay; settings: Lodderomyces parapsilosis, 48 h; how it was run: as §1
Syncephalastrum [7] = test: Antifungal activity against Syncephalastrum isolates assessed as lowest compound concentration that produced slight growth or approximately 25% of that of growth control after 24 hrs by CLSI M38-A procedure based assay; how it was run: as §4
Candida = test: Antifungal activity against Candida sp. isolates after 48 hrs by CLSI M27-A2 procedure based assay
How it was run: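 Candida isolates were stored at –70°C as yeast suspensions and subcultured on potato dextrose or Sabouraud agar before use. Broth microdilution used DMSO drug stocks, with final well concentrations of 0.015–16 or 0.125–128 µg/ml depending on the azole. Plates were incubated at 35°C and read macroscopically at 48 h. MIC-2 was the lowest concentration giving a prominent turbidity decrease (~50% growth inhibition).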

Scedosporium apiospermum [8] = test: Antifungal activity against Scedosporium apiospermum isolates assessed as lowest compound concentration that produced slight growth or approximately 25% of that of growth control after 24 hrs by CLSI M38-A procedure based assay
Absidia [9] = test: Antifungal activity against Absidia isolates assessed as lowest compound concentration that produced slight growth or approximately 25% of that of growth control after 24 hrs by CLSI M38-A procedure based assay; how it was run: as §4
Rhizopus [10] = test: Antifungal activity against Rhizopus isolates assessed as lowest compound concentration that produced slight growth or approximately 25% of that of growth control after 24 hrs by CLSI M38-A procedure based assay
How it was run: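 Rhizopus isolates tested by CLSI M38-A broth microdilution at final 0.015–16 µg/ml, 35°C, read by eye at 24 h.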

Absidia [11] = test: Antifungal activity against Absidia isolates assessed as lowest compound concentration that produced complete inhibition of microbial growth after 24 hrs by CLSI M38-A procedure based assay; how it was run: as §2
Cunninghamella [12] = test: Antifungal activity against Cunninghamella isolates assessed as lowest compound concentration that produced complete inhibition of microbial growth after 24 hrs by CLSI M38-A procedure based assay; how it was run: as §2
Aspergillus niger = test: Antifungal activity against Aspergillus niger isolates after 48 hrs by CLSI M38-A procedure based assay; settings: Aspergillus niger, 48 h; how it was run: as §3
Fusarium [13] = test: Antifungal activity against Fusarium sp. isolates assessed as lowest compound concentration that produced complete inhibition of microbial growth after 24 hrs by CLSI M38-A procedure based assay; settings: Fusarium, 24 h
Candida tropicalis = test: Antifungal activity against Candida tropicalis isolates after 48 hrs by CLSI M27-A2 procedure based assay; settings: Candida tropicalis, 48 h; how it was run: as §1
Scedosporium apiospermum [14] = test: Antifungal activity against Scedosporium apiospermum isolates assessed as lowest compound concentration that produced complete inhibition of microbial growth after 24 hrs by CLSI M38-A procedure based assay; settings: Scedosporium apiospermum, 24 h
Rhizopus [15] = test: Antifungal activity against Rhizopus isolates assessed as lowest compound concentration that produced complete inhibition of microbial growth after 24 hrs by CLSI M38-A procedure based assay; settings: Rhizopus, 24 h; how it was run: as §2
Aspergillus fumigatus = test: Antifungal activity against Aspergillus fumigatus isolates after 48 hrs by CLSI M38-A procedure based assay; settings: Aspergillus fumigatus, 48 h; how it was run: as §3
Cunninghamella [16] = test: Antifungal activity against Cunninghamella isolates assessed as lowest compound concentration that produced slight growth or approximately 25% of that of growth control after 24 hrs by CLSI M38-A procedure based assay; how it was run: as §4
Aspergillus terreus = test: Antifungal activity against Aspergillus terreus isolates after 48 hrs by CLSI M38-A procedure based assay; settings: Aspergillus terreus, 48 h; how it was run: as §3

`C[C@@H](c1ncncc1F)[C@](O)(Cn1cncn1)c1ccc(F)cc1F` [VORICONAZOLE] gave an MIC50 (Candida albicans) of 0.03 µg/mL (≈ 0.0859 µM), an MIC90 (Candida albicans) of 0.06 µg/mL (≈ 0.172 µM) and an MIC (Syncephalastrum [1]) of 4 µg/mL (≈ 11.5 µM). The MIC50 (Fusarium [2]) was 4 µg/mL (≈ 11.5 µM), the MIC90 (Fusarium [2]) was 8 µg/mL (≈ 22.9 µM) and the MIC50 (Aspergillus flavus) was 1 µg/mL (≈ 2.86 µM). The MIC90 (Aspergillus flavus) was 1 µg/mL (≈ 2.86 µM), the MIC50 (Mucor [3]) was 16 µg/mL (≈ 45.8 µM) and the MIC90 (Mucor [3]) was > 16 µg/mL. For the same compound, the MIC (Pichia kudriavzevii) was 0.125 µg/mL (≈ 0.358 µM), the MIC (Aspergillus sp.) was 0.125 µg/mL (≈ 0.358 µM) and the MIC50 (Mucor [4]) was > 16 µg/mL. The MIC90 (Mucor [4]) was > 16 µg/mL, the MIC (Lomentospora prolificans [5]) was 4 µg/mL (≈ 11.5 µM) and the MIC (Lomentospora prolificans [6]) was 16 µg/mL (≈ 45.8 µM). The MIC50 (Nakaseomyces glabratus) was 0.125 µg/mL (≈ 0.358 µM), the MIC90 (Nakaseomyces glabratus) was 1 µg/mL (≈ 2.86 µM) and the MIC (Candida parapsilosis) was < 0.015 µg/mL. The MIC50 (Candida parapsilosis) was < 0.015 µg/mL, the MIC90 (Candida parapsilosis) was 0.06 µg/mL (≈ 0.172 µM) and the MIC (Syncephalastrum [7]) was 2 µg/mL (≈ 5.73 µM). It also gave an MIC (Candida) of 0.006 µg/mL (≈ 0.0172 µM), an MIC50 (Scedosporium apiospermum [8]) of 0.25 µg/mL (≈ 0.716 µM) and an MIC90 (Scedosporium apiospermum [8]) of 0.5 µg/mL (≈ 1.43 µM). The MIC (Absidia [9]) was 4 µg/mL (≈ 11.5 µM), the MIC50 (Rhizopus [10]) was 8 µg/mL (≈ 22.9 µM) and the MIC90 (Rhizopus [10]) was > 16 µg/mL. The MIC (Absidia [11]) was 4 µg/mL (≈ 11.5 µM), the MIC (Cunninghamella [12]) was > 16 µg/mL and the MIC50 (Aspergillus niger) was 1 µg/mL (≈ 2.86 µM). It also gave an MIC90 (Aspergillus niger) of 1 µg/mL (≈ 2.86 µM), an MIC50 (Fusarium [13]) of 4 µg/mL (≈ 11.5 µM) and an MIC90 (Fusarium [13]) of 16 µg/mL (≈ 45.8 µM). For the same compound, the MIC50 (Candida tropicalis) was 0.03 µg/mL (≈ 0.0859 µM), the MIC90 (Candida tropicalis) was 0.06 µg/mL (≈ 0.172 µM) and the MIC50 (Scedosporium apiospermum [14]) was 0.5 µg/mL (≈ 1.43 µM). It also gave an MIC90 (Scedosporium apiospermum [14]) of 1 µg/mL (≈ 2.86 µM), an MIC (Rhizopus [15]) of 8 µg/mL (≈ 22.9 µM) and an MIC50 (Rhizopus [15]) of 8 µg/mL (≈ 22.9 µM). For the same compound, the MIC90 (Rhizopus [15]) was 16 µg/mL (≈ 45.8 µM), the MIC50 (Aspergillus fumigatus) was 0.5 µg/mL (≈ 1.43 µM) and the MIC90 (Aspergillus fumigatus) was 1 µg/mL (≈ 2.86 µM). For the same compound, the MIC (Cunninghamella [16]) was 8 µg/mL (≈ 22.9 µM), the MIC50 (Aspergillus terreus) was 1 µg/mL (≈ 2.86 µM) and the MIC90 (Aspergillus terreus) was 1 µg/mL (≈ 2.86 µM).
